Test results as given in ChEMBL document CHEMBL4196179, “Synthesis and Pharmacological Evaluation of Noscapine-Inspired 5-Substituted Tetrahydroisoquinolines as Cytotoxic Agents” (J Med Chem, 2018).
The source made the active and inactive calls. The calls are words filed in the database; no cut-off is given here.

What was measured:
PANC-1 [1] = test: Cell cycle arrest in human PANC1 cells assessed as increase in accumulation at G2/M phase at 10 uM after 18 hrs by Hoechst 33342 staining based FACS analysis relative to control; assay type: functional
Summary of the method: (§1)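 Cells seeded 48 h beforehand, treated 18 h with test compounds at 10 µM or vincristine at 100 nM, then trypsinised and stained with Hoechst 33342 for 60 min; FACS read at 450 nm; % G2/M increase calculated relative to 0.1% DMSO vehicle; mean ± SEM of three independent experiments.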

MCF7 [2] = test: Cell cycle arrest in human MCF7 cells assessed as increase in accumulation at G2/M phase at 10 uM after 18 hrs by Hoechst 33342 staining based FACS analysis relative to control; assay type: functional; summary of the method: as §1
[3] = Binding affinity to recombinant P-gp cys-less mutant (unknown origin) in proteoliposomes assessed as increase in ATP hydrolysis rate after 40 mins by colorimetric assay; parameters: species or system Homo sapiens
Summary of the method: (§2)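 P-gp expressed in High-Five insect cells via recombinant baculovirus, IMAC-purified and reconstituted into proteoliposomes; 0.1-0.5 µg incubated with 2 mM ATP and drug at 10^-9 to 10^-4 M for 40 min at 37 °C; liberated Pi measured colorimetrically; EC50 and extent of stimulation from dose-response fit against drug-free basal activity.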

NCI/ADR-RES [4] = test: Inhibition of P-gp in human NCI/ADR-RES cells assessed as rate of calcein-AM accumulation at 1 uM by fluorescence assay; assay type: cell-based
Summary of the method: (§3)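 Cells seeded at 2 × 10^3/well and grown 2 d, washed and placed in HBSS; test compound added at 2X in HBSS with DMSO ≤1% final, then calcein-AM at 1 µM final; intracellular fluorescence followed over time, rate taken as slope from linear regression.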

Homo sapiens [5] = species on record: Homo sapiens; test: Binding affinity to recombinant P-gp cys-less mutant (unknown origin) in proteoliposomes assessed as increase in ATP hydrolysis rate at 10^-9 to 10^-4 M after 40 mins by colorimetric assay relative to basal control; summary of the method: as §2
[6] = Ratio of IC50 for human NCI/ADR-RES cells to IC50 for human MCF7 cells; assay type: functional
Summary of the method: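 IC50 in doxorubicin-selected P-gp-expressing NCI/AdrRES cells divided by IC50 in parental MCF-7, each from 6 d MTT viability dose-response curves fitted by non-linear regression.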

MCF7 [7] = test: Antiproliferative activity against human MCF7 cells after 6 days by MTT assay; assay type: functional, cell-based; conditions: MCF7, 144 h
Summary of the method: (§4)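 Cells seeded overnight at 1500/well, then exposed to a range of concentrations for 6 d; viability by MTT (570 nm, background-subtracted, normalised to untreated control = 100%); EC50 from sigmoidal dose-response fit by non-linear least squares; mean ± SEM of at least 8 independent observations. MCF-7 in MEMα + 10% FBS; NCI/AdrRES in DMEM + 10% FCS with periodic 3 µM doxorubicin selection.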

NCI/ADR-RES [8] = test: Antiproliferative activity against human NCI/ADR-RES cells after 6 days by MTT assay; assay type: functional, cell-based; conditions: 144 h; summary of the method: as §4
Sus scrofa [9] = species on record: Sus scrofa; test: Stabilization of pig tubulin assessed as Vmax of tubulin polymerization at 10 uM after 60 mins turbidimetric analysis (reference value: 27 +/- 2 milliOD/min)
PANC-1 [10] = test: Cell cycle arrest in human PANC1 cells assessed as accumulation at G1 phase at 10 uM after 18 hrs by Hoechst 33342 staining based FACS analysis (reference value: 70.7%); assay type: functional
HeLa = test: Cytotoxicity against human HeLa cells; assay type: functional, cell-based
MCF7 [11] = test: Effect on calcein-AM accumulation in human wild type MCF7 cells at 1 uM by fluorescence assay; assay type: functional, cell-based; summary of the method: as §3
Homo sapiens [12] = species on record: Homo sapiens; test: Ratio of nicardipine activity to test compound activity for inhibition of P-gp in human NCI/ADR-RES cells assessed as rate of calcein-AM accumulation; assay type: cell-based
Summary of the method: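 Rate of calcein accumulation in NCI/AdrRES cells (1 µM calcein-AM in HBSS, fluorescence versus time, slope by linear regression) with the P-gp modulator nicardipine, compared to the rate with test compound.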

Sus scrofa [13] = species on record: Sus scrofa; test: Inhibition of pig tubulin polymerization assessed as Vmax of tubulin polymerization at 10 uM after 60 mins turbidimetric analysis (reference value: 27 +/- 2 milliOD/min)
[14] = Cytotoxicity against human Renal 1983 cells; assay type: functional, cell-based
[15] = Terminal half life in human; assay type: ADME, organism-based; conditions: in vivo, read-out: beta t1/2 (converted)
PANC-1 [16] = test: Cell cycle arrest in human PANC1 cells assessed as accumulation at S phase at 10 uM after 18 hrs by Hoechst 33342 staining based FACS analysis (reference value: 11.1%); assay type: functional
PANC-1 [17] = test: Cell cycle arrest in human PANC1 cells assessed as accumulation at G2/M phase at 10 uM after 18 hrs by Hoechst 33342 staining based FACS analysis (reference value: 13.7%); assay type: functional
MCF7 [18] = test: Cytotoxicity against human MCF7 cells; assay type: functional, cell-based
[19] = Absolute oral bioavailability in human at 150 mg; assay type: ADME, organism-based; conditions: in vivo

Work on `COc1cccc(CC2c3c(c(Br)c4c(c3OC)OCO4)CCN2C)c1OC` (stereo not given) yielded an Activity (PANC-1 [1]) of 8% and an Activity (MCF7 [2]) of 32%.

For `COC(=O)C1=C(C)NC(C)=C(C(=O)OCCN(C)Cc2ccccc2)C1c1cccc([N+](=O)[O-])c1` (stereo not given) [NICARDIPINE], the EC50 [3] was 4.7 µM, the Activity (NCI/ADR-RES [4]) was 107 RFU/min and the fold change (FC) (Homo sapiens [5]) was 13.6.

`CCNC(=O)N1CCc2c(Br)c3c(c(OC)c2C1c1ccc(OC)c(OC)c1)OCO3` (stereo not given) gave an Activity (PANC-1 [1]) of 11% and an Activity (MCF7 [2]) of -6%.

With `CCNC(=O)N1CCc2c(Br)c3c(c(OC)c2C1c1ccc(OC)cc1)OCO3` (stereo not given) the Activity (PANC-1 [1]) was 21% and the Activity (MCF7 [2]) was 18%.

With `CC[C@]1(O)C[C@@H]2CN(CCc3c([nH]c4ccccc34)[C@@](C(=O)OC)(c3cc4c(cc3OC)N(C)[C@H]3[C@@](O)(C(=O)OC)[C@H](OC(C)=O)[C@]5(CC)C=CCN6CC[C@]43[C@@H]65)C2)C1` [VINBLASTINE] the “Ratio IC50” value [6] was 267, the IC50 (MCF7 [7]) was 0.00036 µM and the IC50 (NCI/ADR-RES [8]) was 0.096 µM.

Work on `COc1c2c(c(Br)c3c1C(Cc1ccccc1)N(C)CC3)OCO2` (stereo not given) yielded an Activity (PANC-1 [1]) of 13% and an Activity (MCF7 [2]) of 9%.

For `COc1ccc(C2c3c(c(Br)c4c(c3OC)OCO4)CCN2C)cc1OC` (stereo not given), the Activity (PANC-1 [1]) was 8% and the Activity (MCF7 [2]) was 20%.

In the case of `CC(=O)O[C@H]1C(=O)[C@@]2(C)[C@H]([C@H](OC(=O)c3ccccc3)[C@]3(O)C[C@H](OC(=O)[C@H](O)[C@@H](NC(=O)c4ccccc4)c4ccccc4)C(C)=C1C3(C)C)[C@]1(OC(C)=O)CO[C@@H]1C[C@@H]2O`, the Vmax (milli optical density/minute) (Sus scrofa [9]) is reported as 76.

`CCNC(=O)N1CCc2c(Br)c3c(c(OC)c2C1c1cc(OC)c(OC)c(OC)c1)OCO3` (stereo not given) gave an Activity (PANC-1 [1]) of 2% and an Activity (MCF7 [2]) of 3%.

For `COc1cc(C2c3c(c(Br)c4c(c3OC)OCO4)CCN2C)cc(OC)c1OC` (stereo not given), the Activity (PANC-1 [1]) was 12% and the Activity (MCF7 [2]) was 48%.

`COc1ccc2c(c1OC)C(=O)O[C@@H]2[C@H]1c2c(cc3c(c2OC)OCO3)CCN1C` [NOSCAPINE] gave an EC50 [3] of 69.7 µM, an Activity (PANC-1 [10]) of 69.3% and an IC50 (HeLa) of 25 µM. The Activity (MCF7 [11]) was “inactive”, the Ratio (Homo sapiens [12]) was 4 and the Vmax (milli optical density/minute) (Sus scrofa [13]) was 20. It also gave an IC50 [14] of 39 µM, an Activity (PANC-1 [1]) of 16% and a half-life [15] of 4.5 h. For the same compound, the IC50 (MCF7 [7]) was 18.8 µM, the IC50 (NCI/ADR-RES [8]) was 17.4 µM and the Activity (MCF7 [2]) was 2%. For the same compound, the Activity (PANC-1 [16]) was 10.8%, the Activity (PANC-1 [17]) was 16.1% and the Activity (NCI/ADR-RES [4]) was 26.7 RFU/min. It also gave an IC50 (MCF7 [18]) of 42 µM, a fold change (FC) (Homo sapiens [5]) of 17.6 and a bioavailability [19] of 30%.

For `CCNC(=O)N1CCc2c(Br)c3c(c(OC)c2C1c1ccccc1)OCO3` (stereo not given), the Activity (PANC-1 [1]) was -2% and the Activity (MCF7 [2]) was 6%.

In the case of `COc1ccc(CC2c3c(c(Br)c4c(c3OC)OCO4)CCN2C)cc1` (stereo not given), the Activity (PANC-1 [1]) is reported as 226% and the Activity (MCF7 [2]) is reported as 180%.

Work on `CCNC(=O)N1CCc2c(Br)c3c(c(OC)c2C1Cc1ccc(OC)c(OC)c1)OCO3` (stereo not given) yielded an Activity (PANC-1 [1]) of -10% and an Activity (MCF7 [2]) of 12%.
